Read-outs that look alike come from different tables or passages of the source.
Key:
human GPR43 [1] = biological target: T1, human GPR43 (Homo sapiens, UniProt O15552); assay: GloSensor cAMP assay in HEK293-hGPR43 cells; type: cell-based
T1 sequence (O15552 1-330): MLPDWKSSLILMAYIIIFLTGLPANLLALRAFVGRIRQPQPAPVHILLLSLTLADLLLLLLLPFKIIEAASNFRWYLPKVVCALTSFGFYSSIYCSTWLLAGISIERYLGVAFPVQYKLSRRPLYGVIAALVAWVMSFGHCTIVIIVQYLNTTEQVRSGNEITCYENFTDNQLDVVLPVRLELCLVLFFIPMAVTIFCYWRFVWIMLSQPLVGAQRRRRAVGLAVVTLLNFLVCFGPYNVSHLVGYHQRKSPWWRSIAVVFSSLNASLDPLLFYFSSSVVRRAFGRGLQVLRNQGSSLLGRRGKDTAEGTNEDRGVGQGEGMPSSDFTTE
Outline: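 pGloSensor-22F was transfected into cumate-inducible HEK293-hGPR43 cells, which were re-plated 24 h later for 16 h. Cells were equilibrated 2 h at 20°C in CO2-independent medium with 2% GloSensor cAMP reagent, then pre-read. Compound was added for 5 min, then 1 μM forskolin for 15 min, followed by a luminescence post-read. Signal is post/pre-read, normalised to 0.2% DMSO. Single-point acetate/propionate 10 mM, other agonists 10 μM. Triplicate.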

human GPR43 [2] = biological target: T1, human GPR43; assay: Ca2+ flux assay in HEK293-hGPR43 cells; type: cell-based
Outline: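 HEK293 cells with cumate-inducible human GPR43, kept in DMEM/10% FBS/GlutaMAX/Pen-Strep/2 μg/mL puromycin at 37°C, 5% CO2. Seeded overnight, then loaded 2 h with Calcium 6 dye plus 2.5 mM probenecid. Fluorescence read (ex 485/em 525 nm) every 2.1 s for 50 s. Cells serum-starved. Run in duplicate or triplicate; mean ± SEM.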

Solubility in DMSO = type: physicochemical; settings: at a concentration of 20 mM
GPR41 = biological target: T2, GPR41 (Homo sapiens, UniProt O14843); assay: cAMP assay in GPR41-expressing HEK293 cells; type: cell-based
T2 sequence (O14843 1-346): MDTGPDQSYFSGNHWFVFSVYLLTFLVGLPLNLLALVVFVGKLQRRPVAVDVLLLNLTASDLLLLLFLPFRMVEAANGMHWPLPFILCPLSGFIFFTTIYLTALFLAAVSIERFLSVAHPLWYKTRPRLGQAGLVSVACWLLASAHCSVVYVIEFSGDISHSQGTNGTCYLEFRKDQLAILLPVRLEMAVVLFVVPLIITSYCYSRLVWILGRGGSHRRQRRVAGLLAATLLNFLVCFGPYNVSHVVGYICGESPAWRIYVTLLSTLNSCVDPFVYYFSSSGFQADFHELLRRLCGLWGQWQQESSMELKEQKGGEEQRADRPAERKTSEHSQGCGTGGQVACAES

DSS-induced colitis = DSS-induced colitis mouse model; type: in vivo, mouse (female C57BL/6); settings: 30 mg/kg p.o. daily, 2% DSS
Outline: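 Female C57BL/6 mice, 5 weeks old, SPF, acclimated 1 week, given 2% DSS (36–50 kDa) in drinking water ad libitum, renewed every 3 days. Compound 30 mg/kg p.o. daily. Scored daily: weight loss 0–4, stool 0–3, hemoccult bleeding 0–3. DAI is their sum. Day 8: colon length measured. PFA-fixed paraffin swiss-rolls stained for MPO by IHC (ABC, hematoxylin). n=5 control, 10 others.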

[3] = system: NF-κB activity induced by TNF-α in GPR43-expressing cells; assay: NF-κB luciferase reporter assay in HEK293-hGPR43 cells; type: cell-based, human
Outline: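 For the NF-κB reporter readout, HEK293-hGPR43 cells were transfected with an NF-κB-RE luciferase reporter (pGL4.32), incubated 24 h at 37°C, 5% CO2, and plated overnight. Compound pretreatment lasted 20 min, then 10 ng/mL human TNF-α was added for 6 h at 37°C. Luminescence was read 15 min after adding One-Glo reagent. Duplicate or triplicate.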

GPR43 and β-arrestin 2 = biological target: T3, GPR43 and β-arrestin 2 (Homo sapiens, UniProt O15552); assay: Nano-Glo live cell assay of interaction between GPR43 and β-arrestin 2; type: cell-based; settings: for change of potency / slope in β-arrestin-2 NanoBiT assay on addition of acetate: co-treatment with fixed concentrations of acetate
T3 sequence (O15552 1-330): T1 sequence (O15552 1-330)

[4] = Homo sapiens, 6 h, read-out: EC50 NF-κB

SMILES | EC50 (human GPR43 [1]) [µM] | cAMP level in GPR43-expressing cells (human GPR43 [1]; 10 μM) | EC50 (human GPR43 [2]) [µM] | solubility in dimethyl sulfoxide (DMSO) (Solubility in DMSO) | cAMP level in GPR41-expressing cells (GPR41; 10 μM) | EC50 [3, 4] [µM] | EC50 (GPR43 and β-arrestin 2) [µM] | agonist type in the β-arrestin assay (maximum efficacy vs acetate and PAAT) (GPR43 and β-arrestin 2) | change of potency / slope in β-arrestin-2 NanoBiT assay on addition of acetate (GPR43 and β-arrestin 2) | cAMP level in GPR43-expressing cells (human GPR43 [1]; 10 mM) | cAMP level in GPR41-expressing cells (GPR41; 10 mM) | level of myeloperoxidase (MPO) staining in colon (DSS-induced colitis; day 8) | further results
CC1=C(C(=O)Nc2cc(Cl)ccc2Cl)C(c2ccco2)C2=C(CCCC2=O)N1 (stereo not shown) [AR420626] | – | – | – | – | exerted activity | – | – | – | – | – | – | – | –
CC(=O)[O-].[Na+] [Acetate, sodium acetate, reference compound] | – | – | – | – | – | – | – | – | – | decrease | decrease | – | EC50 (human GPR43 [1]; read-out: EC50 cAMP, HEK293-hGPR43, forskolin 1 μM): 301 µM; EC50 (human GPR43 [1]; read-out: EC50 in the cAMP assay, HEK293-hGPR43): 300 µM; EC50 (human GPR43 [2]; read-out: EC50 Ca^2+, HEK293-hGPR43): 57.7 µM; efficacy of inhibition of NF-κB luciferase reporter activity ([3]; 10 ng/mL TNF-α): half the efficacy; EC50 ([3]; read-out: EC50 NF-κB, 10 ng/mL TNF-α, 6 h): 77.4 µM; EC50 (GPR43 and β-arrestin 2; read-out: EC50 β-Arrestin 2, GPR43-SmBit / LgBit-βarr2, 25 min): 1440 µM

Continued, in another order:

EC50 (human GPR43 [1]) [µM] | cAMP level in GPR43-expressing cells (human GPR43 [1]; 10 μM) | EC50 (human GPR43 [2]) [µM] | solubility in dimethyl sulfoxide (DMSO) (Solubility in DMSO) | cAMP level in GPR41-expressing cells (GPR41; 10 μM) | EC50 [3, 4] [µM] | EC50 (GPR43 and β-arrestin 2) [µM] | agonist type in the β-arrestin assay (maximum efficacy vs acetate and PAAT) (GPR43 and β-arrestin 2) | change of potency / slope in β-arrestin-2 NanoBiT assay on addition of acetate (GPR43 and β-arrestin 2) | cAMP level in GPR43-expressing cells (human GPR43 [1]; 10 mM) | cAMP level in GPR41-expressing cells (GPR41; 10 mM) | SMILES | level of myeloperoxidase (MPO) staining in colon (DSS-induced colitis; day 8) | further results
18.7 | significantly suppressed | 2.41 | completely soluble | no effects | 3.41 | 1.61 | partial agonists | stiffer slopes | – | – | Cc1nc(N2CCCC(C)C2)c2[nH]c(N)c(S(=O)(=O)c3ccccc3)c2n1 (stereo not shown) [Compound 110, 2-methyl-4-(3-methylpiperidin-1-yl)-7-(phenylsulfonyl)-5H-pyrrolo[3,2-d]pyrimidine-6-amine] | reduced | potency in the cAMP assay (human GPR43 [1]; HEK293-hGPR43): micromolar potency; colon length (DSS-induced colitis; day 8): significantly restored; daily activity index (DAI) (DSS-induced colitis; vs vehicle-treated mice): decrease; stool consistency score (DSS-induced colitis; vs vehicle-treated mice): decrease; EC50 ([3]; Homo sapiens, read-out: EC50 NF-κB luciferase reporter): 3.4 µM
0.016 | significantly suppressed | 0.019 | completely soluble | no effects | 0.019 | 0.018 | partial agonists | stiffer slopes | – | – | Cc1nc(N2C[C@@H](C)O[C@@H](C)C2)c2[nH]c(N)c(S(=O)(=O)c3ccccc3F)c2n1 [Compound 187, 4-[(2R,6S)-2,6-dimethylmorpholin-4-yl]-7-(2-fluorobenzenesulfonyl)-2-methyl-5H-pyrrolo[3,2-d]pyrimidin-6-amine] | reduced | potency and efficacy in the calcium assay (human GPR43 [2]; HEK293-hGPR43): highest potency and efficacy
– | – | – | – | – | – | – | – | – | decrease | decrease | CCC(=O)O [propionate, reference compound] | – | –

— PMC8724840 (Biomolecules & Therapeutics, 2021)
